# In ChEMBL document CHEMBL4325827, “Bifidenone: Structure-Activity Relationship and Advanced Preclinical Candidate” (J Med Chem, 2018):
# What was measured:
# [1] = Toxicity in Crl:NU(NCr)-Foxn1 nu mouse xenografted with human […] cells assessed as maximum body weight loss at 50 mg/kg, ip qd administered for 3 consecutive days followed by 2 days of rest for 3 cycles measured after 7 days post dose relative to control; type: organism-based; conditions: in vivo, 168 h
# How it was run: (§1)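 Female athymic nude mice bearing subcutaneous xenografts, started from cultured cells (NCI-H460, Calu-6, NCI-H69, LOX-IMVI) or from serially passaged tumour fragments (NCI-H522). Mice were grouped into vehicle and treatment arms at tumour volumes of about 75-200 mm3. Dosing was ip at 5-10 mL/kg in 22% ethanol, 38% PEG400, 40% 20 mM Na citrate pH 5.0. Caliper volumes were taken as (length × width2)/2. Treated and control delta weights were median tumour weight minus staging-day median.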
# [2] = Toxicity in Crl:NU(NCr)-Foxn1 nu mouse xenografted with human Calu6 cells assessed as mortality at 50 mg/kg, ip qd administered for 3 consecutive days followed by 2 days of rest for 4 cycles; type: organism-based; conditions: in vivo, 48 h
# How it was run: (§2)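 Female athymic nude mice bearing subcutaneous xenografts started from cultured human tumor cells. Mice were split into vehicle and treatment groups once tumors reached about 75-200 mm3. Dosing was ip at 5-10 mL/kg in 22% ethanol, 38% PEG400, 40% 20 mM Na citrate pH 5.0. Deaths per group were recorded alongside maximum mean bodyweight loss.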
# [3] = Toxicity in Crl:NU(NCr)-Foxn1 nu mouse xenografted with human NCI-H460 cells assessed as mortality at 40 mg/kg, ip qd administered for 3 consecutive days followed by 2 days of rest for 3 cycles; type: organism-based; conditions: in vivo, 48 h; how it was run: as §2
# [4] = (§3) Toxicity in Crl:NU(NCr)-Foxn1 nu mouse xenografted with human NCI-H69 cells assessed as maximum body weight loss at 60 mg/kg, ip dosed on day 1 followed by 4 days rest and subsequently dosed at 60 mg/kg, ip qd administered for 3 consecutive days followed by 2 days of rest for 2 cycles measured after 3 days post dose relative to control; type: organism-based; conditions: in vivo, 72 h; how it was run: as §1
# [5] = Toxicity in Crl:NU(NCr)-Foxn1 nu mouse xenografted with human NCI-H460 cells assessed as maximum body weight loss at 60 mg/kg, ip qd administered for 3 consecutive days followed by 2 days of rest for 3 cycles measured after 8 days post dose relative to control; type: organism-based; conditions: in vivo, 192 h; how it was run: as §1
# SF-295 = assay: Potency index, ratio of paclitaxel IC50 to compound IC50 for taxane-resistant human SF295 cells after 72 hrs by CellTiter 96 aqueous nonradioactive cell proliferation assay; type: functional
# [6] = Toxicity in Crl:NU(NCr)-Foxn1 nu mouse xenografted with human Calu6 cells assessed as maximum body weight loss at 60 mg/kg, ip qd administered for 3 consecutive days followed by 2 days of rest for 4 cycles measured after 2 days post dose relative to control; type: organism-based; conditions: in vivo, 48 h; how it was run: as §1
# [7] = as §3, with “70” for “60”; type: organism-based; conditions: in vivo, 72 h; how it was run: as §1
# UO-31 [8] = assay: Potency index, ratio of paclitaxel IC50 to compound IC50 for taxane-resistant human UO31 cells after 72 hrs by CellTiter 96 aqueous nonradioactive cell proliferation assay; type: functional
# LOX IMVI = assay: Antitumor activity against human LOXIMVI cells xenografted in Crl:NU(NCr)-Foxn1 nu mouse assessed as tumor growth inhibition at 30 mg/kg, ip qd relative to control; conditions: read-out: TGI
# NCI-H69 = assay: Antitumor activity against human NCI-H69 cells xenografted in Crl:NU(NCr)-Foxn1 nu mouse assessed as tumor growth inhibition at 60 mg/kg, ip dosed on day 1 followed by 4 days rest and subsequently dosed at 60 mg/kg, ip qd administered for 3 consecutive days followed by 2 days of rest for 2 cycles relative to control; type: functional; conditions: read-out: TGI; how it was run: as §1
# ACHN = assay: Antiproliferative activity against taxane-resistant human ACHN cells after 72 hrs by CellTiter 96 aqueous nonradioactive cell proliferation assay; type: functional, cell-based
# How it was run: (§4)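 Antiproliferation in cultured tumour cells, at least 3 replicate wells per concentration per experiment. NCI-H460 came from ATCC. M14, NCI/ADR-RES, OVCAR-4, HCT-15, ACHN and SF-295 came from the National Cancer Institute. IC50 reported from single experiments where no SD is given.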
# [9] = Drug uptake in tumor of human NCI-H460 cells xenografted in Crl:NU(NCr)-Foxn1 nu mouse at 40 mg/kg, ip measured at 3 hrs post injection by LC-MS analysis; type: ADME, organism-based, Neoplasm; conditions: in vivo
# How it was run: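 Male Nu/Nu mice, some bearing NCI-H460 or LOX-IMVI xenografts, given a single ip dose at 3 mL/kg. Organic vehicle components were dissolved first, with the aqueous part added gradually. Mice were euthanized at 1 h or 3 h. Cardiac blood was taken into NaEDTA/NaF plasma separator tubes. Quantification used loratadine internal standard against a spiked blank-plasma curve. Tumours were run as duplicate ~200 mg samples homogenized in 3% SDS and extracted twice with ethyl acetate, assuming 1 g tissue = 1 mL.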
# [10] = Toxicity in Crl:NU(NCr)-Foxn1 nu mouse xenografted with human LOX-IMVI cells assessed as maximum body weight loss at 30 mg/kg, ip qd administered for 7 consecutive days measured after 6 days post dose relative to control; type: organism-based; conditions: in vivo, 144 h; how it was run: as §1
# NCI/ADR-RES [11] = assay: Potency index, ratio of paclitaxel IC50 to compound IC50 for taxane-resistant human NCI/ADR-RES cells after 72 hrs by CellTiter 96 aqueous nonradioactive cell proliferation assay; type: functional
# EKVX = assay: Potency index, ratio of paclitaxel IC50 to compound IC50 for taxane-resistant human EKVX cells after 72 hrs by CellTiter 96 aqueous nonradioactive cell proliferation assay; type: functional
# UO-31 [12] = assay: Antiproliferative activity against taxane-resistant human UO31 cells after 72 hrs by CellTiter 96 aqueous nonradioactive cell proliferation assay; type: functional, cell-based; conditions: UO-31, 72 h
# NCI/ADR-RES [13] = assay: Antiproliferative activity against taxane-resistant human NCI/ADR-RES cells after 72 hrs by CellTiter 96 aqueous nonradioactive cell proliferation assay; type: functional, cell-based; how it was run: as §4
# Calu-6 = assay: Antitumor activity against human Calu6 cells xenografted in Crl:NU(NCr)-Foxn1 nu mouse assessed as tumor growth inhibition at 50 mg/kg, ip qd administered for 3 consecutive days followed by 2 days of rest for 4 cycles relative to control; type: functional; conditions: Calu-6, ip, 48 h, read-out: TGI; how it was run: as §1
# [14] = Toxicity in Crl:NU(NCr)-Foxn1 nu mouse xenografted with human Calu6 cells assessed as mortality at 60 mg/kg, ip qd administered for 3 consecutive days followed by 2 days of rest for 4 cycles; type: organism-based; conditions: in vivo, 48 h; how it was run: as §2
# NCI-H522 = assay: Antitumor activity against human NCI-H522 cells xenografted in Crl:NU(NCr)-Foxn1 nu mouse assessed as tumor growth inhibition at 50 mg/kg, ip qd administered for 3 consecutive days followed by 2 days of rest for 3 cycles relative to control; type: functional; conditions: 48 h, read-out: TGI; how it was run: as §1
# NCI-H460 = assay: Antiproliferative activity against human NCI-H460 cells after 72 hrs by CellTiter 96 aqueous nonradioactive cell proliferation assay; type: functional, cell-based; conditions: NCI-H460, 72 h; how it was run: as §4
structure (smiles),measurement,setting,value
C=CC[C@H]1C[C@]2([C@H](C)Cc3cc(O)c(OC)cc3F)OCOC2=CC1=O,Activity,[1],8%
same,Activity,[2],Non-Toxic
same,Activity,[3],Toxic
same,Activity,[4],6%
same,Activity,[5],12%
same,Ratio IC50,SF-295,6
same,Activity,[6],2%
same,Activity,[7],9%
same,Ratio IC50,UO-31 [8],34
same,inhibition in vivo at 30 mg/kg,LOX IMVI,63%
same,inhibition in vivo at 60 mg/kg,NCI-H69,77%
same,IC50,ACHN,12 nM
same,Drug uptake,[9],Active
same,Activity,[10],9%
same,Ratio IC50,NCI/ADR-RES [11],>1000
same,Ratio IC50,EKVX,21
same,IC50,UO-31 [12],7 nM
same,IC50,NCI/ADR-RES [13],9 nM
same,inhibition in vivo at 50 mg/kg,Calu-6,76%
same,Activity,[14],Non-Toxic
same,inhibition in vivo at 50 mg/kg,NCI-H522,69%
same,IC50,NCI-H460,15 nM
